# ChEMBL document CHEMBL4334464, “From Phenylthiazoles to Phenylpyrazoles: Broadening the Antibacterial Spectrum toward Carbapenem-Resistant Bacteria” (J Med Chem, 2019)
# Active and inactive are the calls of the source. The calls are words filed in the database; no cut-off is given here.
# Assays:
# [1] = system: Escherichia coli; experiment: Antibacterial activity against Escherichia coli BW25113 clinical isolates after 18 to 20 hrs in aerobic condition by CLSI-based broth microdilution assay; type: functional
# [2] = system: Pseudomonas aeruginosa; experiment: Antibacterial activity against Pseudomonas aeruginosa ATCC 15442 clinical isolates after 18 to 20 hrs in aerobic condition by CLSI-based broth microdilution assay; type: functional
# [3] = system: Escherichia coli; experiment: Antimicrobial activity against Escherichia coli JW55031 harboring deltatolC mutant after 18 to 20 hrs in aerobic condition by CLSI protocol based broth microdilution assay; type: functional
# [4] = system: Klebsiella pneumoniae; experiment: Antibacterial activity against Klebsiella pneumoniae BAA-1706 clinical isolates after 18 to 20 hrs in aerobic condition by CLSI-based broth microdilution assay; type: functional
# [5] = system: Acinetobacter baumannii; experiment: Antibacterial activity against Acinetobacter baumannii ATCC 19606 clinical isolates after 18 to 20 hrs in aerobic condition by CLSI-based broth microdilution assay; type: functional; details: ATCC 19606 = CIP 70.34 = JCM 6841
# [6] = system: Staphylococcus aureus; experiment: Antibacterial activity against methicillin-resistant Staphylococcus aureus NRS384-USA300 clinical isolates after 18 to 20 hrs in aerobic condition by CLSI protocol based broth microdilution assay; type: functional
# [7] = Efflux ratio of apparent permeability across basolateral to apical side over apical to basolateral side in human Caco2 cells after 2 hrs by LC/MS/MS analysis; type: ADME, cell-based; details: Caco-2
# [8] = Apparent permeability across basolateral to apical side in human Caco2 cells after 2 hrs by LC/MS/MS analysis; type: ADME, cell-based; details: Caco-2
# [9] = system: Staphylococcus aureus; experiment: Bactericidal activity against methicillin-resistant Staphylococcus aureus NRS123-USA400 clinical isolates at 5 times MIC incubated over 24 hrs followed by replating on tryptic soy agar plate and further incubated for 18 to 20 hrs by time kill assay; type: functional, organism-based
# [10] = system: Listeria monocytogenes; experiment: Antibacterial activity against Listeria monocytogenes ATCC 19111 after 18 to 20 hrs in aerobic condition by CLSI-based broth microdilution assay; type: functional
# [11] = system: Streptococcus pneumoniae; experiment: Antibacterial activity against cephalosporin-resistant Streptococcus pneumoniae ATCC 51916 clinical isolates after 18 to 20 hrs by CLSI-based broth microdilution assay; type: functional
# [12] = system: Staphylococcus aureus; experiment: Antibacterial activity against vancomycin-resistant Staphylococcus aureus isolate 12 after 18 to 20 hrs in aerobic condition by CLSI-based broth microdilution assay; type: functional
# [13] = system: Staphylococcus aureus; experiment: Antibacterial activity against methicillin-resistant Staphylococcus aureus NRS123-USA400 infected in mouse J774 cells assessed as reduction in intracellular bacterial cells at 2 times MIC incubated for 24 hrs followed by re-plating on TSA plate and measured after 18 to 22 hrs relative to control; type: functional
# Procedure, shortened: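 J774 murine macrophages were infected with MRSA USA400 and then treated at 2×MIC for 24 h, in triplicate. The read-out was percent reduction in intracellular colony-forming units versus untreated infected cells.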
# [14] = system: Enterococcus faecalis; experiment: Antibacterial activity against vancomycin-resistant Enterococcus faecalis ATCC 51299 clinical isolates after 18 to 20 hrs in aerobic condition by CLSI-based broth microdilution assay; type: functional
# [15] = system: Clostridioides difficile; experiment: Antibacterial activity against Clostridium difficile ATCC BAA 1870 incubated for 48 hrs in anaerobic condition by CLSI-based broth microdilution assay; type: functional; details: ATCC BAA 1870, 48 h
# [16] = system: Enterococcus faecium; experiment: Antibacterial activity against vancomycin-resistant Enterococcus faecium ATCC 700221 clinical isolates after 18 to 20 hrs in aerobic condition by CLSI-based broth microdilution assay; type: functional
# [17] = system: Staphylococcus aureus; experiment: Antibacterial activity against vancomycin-resistant Staphylococcus aureus isolate 10 after 18 to 20 hrs in aerobic condition by CLSI-based broth microdilution assay; type: functional
# [18] = system: Streptococcus pneumoniae; experiment: Antibacterial activity against methicillin-resistant Streptococcus pneumoniae ATCC 700677 clinical isolates after 18 to 20 hrs by CLSI-based broth microdilution assay; type: functional
# [19] = system: Staphylococcus aureus; experiment: Antibiofilm activity against methicillin-resistant Staphylococcus aureus NRS384-USA300 clinical isolates assessed as inhibition of biofilm formation at 0.5 times MIC incubated for 24 hrs by crystal violet staining based spectrophotometric method relative to control; type: functional
smiles,measurement,setting,value
C/C(=N/NC(=N)N)c1sc(-c2ccc(C#Cc3ccccc3)cc2)nc1C,Activity,[1],inactive
same,Activity,[2],inactive
same,Activity,[3],inactive
same,Activity,[4],inactive
same,Activity,[5],inactive
C/C(=N\NC(=N)N)c1cnn(-c2ccc(C#CC3CC3)cc2)c1C,MIC,[3],8 µg/mL
same,MIC,[6],8 µg/mL
CCCC#Cc1ccc(-n2ncc(/C(C)=N/NC3=NCCN3)c2C)cc1,MIC,[3],16 µg/mL
same,MIC,[6],8 µg/mL
C/C(=N\NC(=N)N)c1cnn(-c2ccc(C#CC(C)(C)C)cc2)c1C,MIC,[3],8 µg/mL
same,MIC,[6],8 µg/mL
CC(=O)C(=CN(C)C)C(C)=O,efflux ratio at 2 h,[7],> 2
same,Papp B→A at 2 h,[8],1.2 ×10⁻⁶ cm/s
CN[C@H](CC(C)C)C(=O)N[C@H]1C(=O)N[C@@H](CC(N)=O)C(=O)N[C@H]2C(=O)N[C@H]3C(=O)N[C@H](C(=O)N[C@H](C(=O)O)c4cc(O)cc(O)c4-c4cc3ccc4O)[C@H](O)c3ccc(c(Cl)c3)Oc3cc2cc(c3O[C@@H]2O[C@H](CO)[C@@H](O)[C@H](O)[C@H]2O[C@H]2C[C@](C)(N)[C@H](O)[C@H](C)O2)Oc2ccc(cc2Cl)[C@H]1O [VANCOMYCIN],Activity,[9],Active
same,MIC,[10],2 µg/mL
same,MIC,[11],2 µg/mL
same,MIC,[12],64 µg/mL
same,Activity,[13],inactive
same,MIC,[14],32 µg/mL
same,MIC,[15],1 µg/mL
same,MIC,[16],> 64 µg/mL
same,MIC,[17],> 64 µg/mL
same,MIC,[18],1 µg/mL
same,inhibition (INH),[19],18%
C/C(=N\NC(=N)N)c1sc(-c2ccc(C#CC3CCCC3)cc2)nc1C,Activity,[1],inactive
same,Activity,[2],inactive
same,Activity,[3],inactive
same,Activity,[4],inactive
same,Activity,[5],inactive
C/C(=N\NC1=NCCN1)c1cnn(-c2ccc(C#CC3CC3)cc2)c1C,MIC,[3],32 µg/mL
same,MIC,[6],16 µg/mL
CCN(CC)CC#Cc1ccc(-n2ncc(/C(C)=N/NC3=NCCN3)c2C)cc1,MIC,[3],> 128 µg/mL
same,MIC,[6],> 128 µg/mL
CCCCCCC#Cc1ccc(-n2ncc(/C(C)=N/NC3=NCCN3)c2C)cc1,MIC,[3],8 µg/mL
same,MIC,[6],4 µg/mL
C/C(=N\NC1=NCCN1)c1cnn(-c2ccc(C#CC3(O)CCCCC3)cc2)c1C,MIC,[3],32 µg/mL
same,MIC,[6],64 µg/mL
CCCCC#Cc1ccc(-n2ncc(/C(C)=N/NC(=N)N)c2C)cc1,MIC,[3],4 µg/mL
same,MIC,[6],2 µg/mL
CCCCCCC#Cc1ccc(-n2ncc(/C(C)=N/NC(=N)N)c2C)cc1,MIC,[3],8 µg/mL
same,MIC,[6],2 µg/mL
